Experimental data reported in ChEMBL document CHEMBL4229360, “Antimalarial agents against both sexual and asexual parasites stages: structure-activity relationships and biological studies of the Malaria Box compound 1-[5-(4-bromo-2-chlorophenyl)furan-2-yl]-N-[(piperidin-4-yl)methyl]methanamine (MMV019918) and analogues” (Eur J Med Chem, 2018).
Activity calls are given as the source filed them. No cut-off for these calls is given here.

Columns and labels:
Plasmodium falciparum [1] = test: Antiplasmodial activity against chloroquine-sensitive Plasmodium falciparum D10 after 72 hrs by lactate dehydrogenase assay; assay type: functional, organism-based; settings: D10, 72 h
How it was run: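 Asynchronous blood-stage cultures at 1–1.5% parasitemia and 1% final hematocrit in human A+ RBCs, RPMI 1640 with 1% AlbuMax, hypoxanthine, HEPES and glutamine. Serial dilutions from DMSO stocks, final DMSO <1%. Incubated 72 h at 37 °C under 1% O₂/5% CO₂. IC50 is the mean of ≥3 experiments in duplicate.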

Plasmodium falciparum [2] = test: Antiplasmodial activity against asexual blood stage Plasmodium falciparum NF54 after 72 hrs by SYBR green-based fluorometric analysis; assay type: functional, organism-based; settings: NF54, 72 h
How it was run: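 Asexual NF54 seeded at 0.83% parasitaemia, 1.5% haematocrit, in RPMI1640 with 10% human serum. Serial dilutions, final DMSO 0.1%. Incubated 72 h at 37 °C under 3% O2, 4% CO2, then read by SYBR Green fluorescence.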

Plasmodium falciparum [3] = test: Gametocytocidal activity against Plasmodium falciparum NF54 HGL gametocytes assessed as inhibition of parasite viability after 72 hrs by ONE-Glo reagent based luminescence assay; assay type: functional, organism-based
How it was run: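 NF54 gametocytes raised in 5% haematocrit RPMI1640/10% human serum, with 50 mM NAG on days 4–9. Mainly stage IV gametocytes isolated on day 11 by Percoll gradient and seeded at 5000 cells/well, final DMSO 0.1%. Incubated 72 h at 37 °C, 3% O2, 4% CO2; viability by ONE-Glo luminescence.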

Plasmodium falciparum [4] = test: Antiplasmodial activity against gametocytes of Plasmodium falciparum NF54 infected in Anopheles mosquitoes assessed as decrease in infection prevalance measured at baseline infection intensity of 30 oocysts/midgut pre-treated with compound for 24 hrs before feeding and measured 8 days post infection by standard membrane feeding assay; assay type: functional, organism-based
How it was run: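 NF54-HGL luciferase-reporter gametocytes were pre-incubated with compound for 24 h, then membrane-fed to Anopheles mosquitoes. Infection was read by luminescence 8 d post-infection, with 24 mosquitoes analysed per feed and each feed done in duplicate. IC50 was derived for infection intensity and for prevalence at a baseline of 30 oocysts/midgut.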

Plasmodium berghei = test: Antimalarial activity against liver stage form of mCherry expressing Plasmodium berghei ANKA sporozoites infected in mouse primary hepatocytes assessed as reduction in parasite load at 0.0625 to 4 uM administered 2 hrs post infection and measured after 48 hrs post infection with medium change at 24 hrs post infection by fluorescent microscopic analysis; assay type: functional, organism-based
How it was run: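 Parasite number and size in unfixed cells by automated microscopy at 48 hpi. Detached cells collected at 65 hpi, counted by fluorescence microscopy, expressed as % of 48 h parasite number. n = 4; one-way ANOVA with Dunnett's test.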

[5] = Cardiotoxicity in Langendorff perfused Wistar rat heart assessed as coronary perfusion pressure at 0.1 to 10 uM; assay type: toxicity, tissue-based
[6] = Cardiotoxicity in Langendorff perfused Wistar rat heart assessed as frequency of heart rate at 0.1 uM by electrocardiography (reference value: 247.05 to 275.90 bpm); assay type: toxicity, tissue-based
[7] = Cardiotoxicity in Langendorff perfused Wistar rat heart assessed as cycle length interval time at 0.1 uM by electrocardiography (reference value: 217.15 to 242.23 milliseconds); assay type: toxicity, tissue-based
[8] = Cardiotoxicity in Langendorff perfused Wistar rat heart assessed as cycle length interval time at 1 uM by electrocardiography (reference value: 217.15 to 242.23 milliseconds); assay type: toxicity, tissue-based
[9] = Cardiotoxicity in Langendorff perfused Wistar rat heart assessed as cycle length interval time at 3 uM by electrocardiography (reference value: 217.15 to 242.23 milliseconds); assay type: toxicity, tissue-based
[10] = Cardiotoxicity in Langendorff perfused Wistar rat heart assessed as PQ interval time at 1 uM by electrocardiography (reference value: 41.13 to 42.63 milliseconds); assay type: toxicity, tissue-based
[11] = Cardiotoxicity in Langendorff perfused Wistar rat heart assessed as QTc interval time at 0.1 uM by electrocardiography (reference value: 76.45 to 80.07 milliseconds); assay type: toxicity, tissue-based
[12] = Cardiotoxicity in Langendorff perfused Wistar rat heart assessed as QTc interval time at 1 uM by electrocardiography (reference value: 76.45 to 80.07 milliseconds); assay type: toxicity, tissue-based
[13] = Cardiotoxicity in Langendorff perfused Wistar rat heart assessed as QTc interval time at 3 uM by electrocardiography (reference value: 76.45 to 80.07 milliseconds); assay type: toxicity, tissue-based
[14] = target: T1, Phosphoethanolamine N-methyltransferase (Plasmodium falciparum) (UniProt Q8IDQ9); test: Inhibition of plasmodium falciparum phosphoethanolamine N-methyltransferase expressed in Escherichia coli assessed as remaining enzyme activity at 100 uM using phosphoethanolamine as substrate and [methyl-14C] SAM by radiochemical assay
T1 sequence (whole entry): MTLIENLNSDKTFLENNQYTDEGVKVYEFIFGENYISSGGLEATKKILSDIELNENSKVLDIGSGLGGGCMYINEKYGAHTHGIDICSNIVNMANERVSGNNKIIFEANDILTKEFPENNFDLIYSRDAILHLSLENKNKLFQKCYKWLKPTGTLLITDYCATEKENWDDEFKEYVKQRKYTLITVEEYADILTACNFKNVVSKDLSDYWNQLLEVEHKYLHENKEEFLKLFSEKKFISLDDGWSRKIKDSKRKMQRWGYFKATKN
How it was run: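 Recombinant PfPMT purified from E. coli, 2 μg per 100 μL reaction. Buffer 0.1 M HEPES-KOH pH 8.0, 2 mM Na2EDTA, 10% glycerol, 5% DMSO, with 30 μM SAM (100 nCi [methyl-14C]SAM) and 55 μM phosphoethanolamine; radiochemical read-out.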

Question: Which results are given for `Clc1ccc(-c2ccc(CNCC3CCNCC3)o2)c(-c2ccccc2)c1`?
Answer: IC50 (Plasmodium falciparum [1]): 880 nM; IC50 (Plasmodium falciparum [2]): 670 nM; IC50 (Plasmodium falciparum [3]): 43 nM; IC50 (Plasmodium falciparum [4]): 830 nM; Activity (Plasmodium berghei): inactive; Activity [5]: Non-Toxic; Activity [6]: 276.19 bpm; Time [7]: 218.32 ms; Time [8]: 217.02 ms; Time [9]: 216.73 ms; Time [10]: 41.59 ms; Time [11]: 74.92 ms; Time [12]: 77.21 ms; Time [13]: 78.56 ms; Activity [14]: 30%
